The subject of one assay is HCT-116. Nature of the assay: Cytotoxicity against human HCT116 cells assessed as reduction in cell viability after 72 hrs by MTT assay. Type of assay: functional, cell-based. The procedure, abridged: (§1)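 Cells seeded in 96-well plates and incubated overnight at 37 °C. Treated with a range of concentrations (∼35 to 0.1 μM) for ∼72 h at 37 °C. Viability read by MTT assay. EC50 estimated from the dose-response curves.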
Background: Formazan colour is commonly taken as a measure of viable cells.

The next assay deals with A549. Nature of the assay: Cytotoxicity against human A549 cells assessed as reduction in cell viability after 72 hrs by MTT assay. Type of assay: functional, cell-based. The method, boiled down:
as §1

Each structure is given as a SMILES string. Starred links: 1 amine or outer side, 2 acyl side, 3 side chain; linkers in the order of their positions; H or OH if unused. Positions of bridges follow the written chain, without caps; N, C: chain ends. Non-standard residues stand in square brackets, D forms with d. Residues, ends and D or L forms follow the SMILES beside them. Adda = CO[C@@H](Cc1ccccc1)[C@@H](C)/C=C(C)/C=C/[C@H](N[*:1])[C@H](C)C(=O)[*:2]; dAsp(3S-Me) = C[C@H](C(=O)[*:3])[C@@H](N[*:1])C(=O)[*:2]; d(γGlu) = O=C(O)[C@@H](CCC(=O)[*:2])N[*:1]; NMeDha = C=C(NC)C(=O)O

For orientation: EC50 means the concentration needed to bring the measured effect to its halfway point. Consider `C=C1C(=O)N[C@H](CC(C)C)C(=O)N[C@@H](CC(C)C)C(=O)N[C@@H](C(=O)O)[C@H](C)C(=O)N[C@@H](Cc2ccc(O)cc2)C(=O)N[C@@H](/C=C/C(C)=C/[C@H](C)[C@H](Cc2ccccc2)OC)[C@H](C)C(=O)N[C@@H](C(=O)O)CCC(=O)N1C` (Y[Adda][d(γGlu)][NMeDha][dL]L[dAsp(3S-Me)]-OH; lactam N-7), for which, in the assay with HCT-116, the Activity entry is “Dose-dependent effect” and the EC50 amounted to 11 µM. Further, in the assay on A549, the Activity result was “Dose-dependent effect” and the concentration for a half-maximal effect (EC50) turned out to be 1.3 µM.
As for `C=C1C(=O)N[C@H](C)C(=O)N[C@@H](CC(C)C)C(=O)N[C@@H](C(=O)O)[C@H](C)C(=O)N[C@@H](CCCNC(=N)N)C(=O)N[C@@H](/C=C/C(C)=C/[C@H](C)[C@H](Cc2ccccc2)OC)[C@H](C)C(=O)N[C@@H](C(=O)O)CCC(=O)N1C` [MICROCYSTIN-LR] (R[Adda][d(γGlu)][NMeDha][dA]L[dAsp(3S-Me)]-OH; lactam N-7), the figures for the EC50 in the assay on HCT-116 and in the assay with A549 were 35 µM and > 35 µM, respectively.
Regarding `C=C1C(=O)N[C@H](C)C(=O)N[C@@H](CCc2ccc(O)cc2)C(=O)N[C@@H](C(=O)O)[C@H](C)C(=O)N[C@@H](CCCc2ccc(O)cc2)C(=O)N[C@@H](/C=C/C(C)=C/[C@H](C)[C@H](Cc2ccccc2)OC)[C@H](C)C(=O)N[C@@H](C(=O)O)CCC(=O)N1C`, in the assay on HCT-116, the Activity result is “Dose-dependent effect” and the EC50 was found to be 3.3 µM. Moreover, in the assay on A549, the Activity result is “Dose-dependent effect” and the EC50 was found to be 0.36 µM.
As to `C=C1C(=O)N[C@H](C)C(=O)N[C@@H](CCCc2ccc(O)cc2)C(=O)N[C@@H](C(=O)O)[C@H](C)C(=O)N[C@@H](CCCNC(=N)N)C(=O)N[C@@H](/C=C/C(C)=C/[C@H](C)[C@H](Cc2ccccc2)OC)[C@H](C)C(=O)N[C@@H](C(=O)O)CCC(=O)N1C`, the values for the EC50 with HCT-116 and with A549 were > 35 µM and 18 µM, respectively.

Values taken from ChEMBL document CHEMBL4145606, “Microcystins Containing Doubly Homologated Tyrosine Residues from a Microcystis aeruginosa Bloom: Structures and Cytotoxicity” (J Nat Prod, 2018).
